# From ChEMBL document CHEMBL5303300, “EUbOPEN Chemogenomics Library - Multiplex” (2023)
# “And” between values parts separate entries of the source, which are not always exact repeats. Identical values can stand only once.
# System: Fibroblast
# Assay: Multiplex assay against human fibroblast
# Assay type: toxicity, cell-based
# Conditions: number of replicates 2
# Outline: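 Four dyes were applied at seeding to live cells: Hoechst33342, BioTracker Green Microtubule Cytoskeleton Dye, MitoTracker Red and Annexin V Alexa Fluor 680. Imaging after compound addition used a CQ1 microscope at 37°C and 5% CO2. CellPathfinder machine-learning gating then sorted cells into Hoechst high-intensity objects or normal cells, normal cells into healthy, pyknosed or fragmented nuclei, and pyknosed cells into mitotic or apoptotic, with tubulin, mitochondrial-mass and membrane-permeability phenotypes given as per cents of healthy-nucleus cells.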
# [1] = 12 h, 1 µM, compound concentration 1 uM
# [2] = 12 h, 10 µM, compound concentration 10 uM
# [3] = 24 h, 1 µM, compound concentration 1 uM
# [4] = 24 h, 10 µM, compound concentration 10 uM
# [5] = 48 h, 1 µM, compound concentration 1 uM
# [6] = 48 h, 10 µM, compound concentration 10 uM
smiles,measurement,setting,value
O=C(NCc1ccc(F)cc1)N1CCN2C(=O)OC(c3ccccc3)(c3ccccc3)C2C1 (stereo not given),Population Apoptotic (%),[1],41% and 22%
same,Population Fragmented Nuclei (%),[1],12% and 10%
same,Population Healthy Nuclei (%),[1],71% and 75%
same,Population Hoechst High Intensity Objects (%),[1],0%
same,Population Membrane Permeable-Phenotype (%),[1],10% and 5%
same,Population Mitochondria Different-Phenotype (%),[1],2% and 1%
same,Population Mitotic Cells (%),[1],58% and 77%
same,Population Normal (%),[1],99%
same,Population Pyknosed Nuclei (%),[1],15% and 14%
same,Population Tubulin-Different-Phenotype (%),[1],20% and 13%
same,Total Cell Count,[1],252
same,Population Apoptotic (%),[2],58% and 35%
same,Population Fragmented Nuclei (%),[2],14% and 9%
same,Population Healthy Nuclei (%),[2],69% and 77%
same,Population Hoechst High Intensity Objects (%),[2],0%
same,Population Membrane Permeable-Phenotype (%),[2],9% and 14%
same,Population Mitochondria Different-Phenotype (%),[2],3%
same,Population Mitotic Cells (%),[2],41% and 65%
same,Population Normal (%),[2],100% and 99%
same,Population Pyknosed Nuclei (%),[2],15% and 12%
same,Population Tubulin-Different-Phenotype (%),[2],69% and 59%
same,Total Cell Count,[2],153 and 155
same,Population Apoptotic (%),[3],59% and 46%
same,Population Fragmented Nuclei (%),[3],13% and 15%
same,Population Healthy Nuclei (%),[3],72% and 73%
same,Population Hoechst High Intensity Objects (%),[3],0%
same,Population Membrane Permeable-Phenotype (%),[3],6% and 3%
same,Population Mitochondria Different-Phenotype (%),[3],1% and 0%
same,Population Mitotic Cells (%),[3],40% and 53%
same,Population Normal (%),[3],100%
same,Population Pyknosed Nuclei (%),[3],14% and 10%
same,Population Tubulin-Different-Phenotype (%),[3],19% and 12%
same,Total Cell Count,[3],253 and 276
same,Population Apoptotic (%),[4],65% and 50%
same,Population Fragmented Nuclei (%),[4],12%
same,Population Healthy Nuclei (%),[4],68% and 75%
same,Population Hoechst High Intensity Objects (%),[4],0% and 1%
same,Population Membrane Permeable-Phenotype (%),[4],7% and 2%
same,Population Mitochondria Different-Phenotype (%),[4],9% and 7%
same,Population Mitotic Cells (%),[4],34% and 50%
same,Population Normal (%),[4],99% and 98%
same,Population Pyknosed Nuclei (%),[4],19% and 12%
same,Population Tubulin-Different-Phenotype (%),[4],61% and 48%
same,Total Cell Count,[4],153 and 151
same,Population Apoptotic (%),[5],62% and 69%
same,Population Fragmented Nuclei (%),[5],15% and 10%
same,Population Healthy Nuclei (%),[5],74% and 79%
same,Population Hoechst High Intensity Objects (%),[5],0%
same,Population Membrane Permeable-Phenotype (%),[5],7% and 3%
same,Population Mitochondria Different-Phenotype (%),[5],0%
same,Population Mitotic Cells (%),[5],37% and 30%
same,Population Normal (%),[5],100%
same,Population Pyknosed Nuclei (%),[5],10% and 9%
same,Population Tubulin-Different-Phenotype (%),[5],11% and 5%
same,Total Cell Count,[5],259 and 265
same,Population Apoptotic (%),[6],45% and 83%
same,Population Fragmented Nuclei (%),[6],15% and 12%
same,Population Healthy Nuclei (%),[6],69% and 75%
same,Population Hoechst High Intensity Objects (%),[6],0% and 1%
same,Population Membrane Permeable-Phenotype (%),[6],5%
same,Population Mitochondria Different-Phenotype (%),[6],2%
same,Population Normal (%),[6],100% and 98%
same,Population Pyknosed Nuclei (%),[6],15% and 12%
same,Population Tubulin-Different-Phenotype (%),[6],53% and 43%
same,Total Cell Count,[6],156 and 150
COc1cc(C(=O)NC2CCN(C)CC2)ccc1Nc1ncc(C(F)(F)F)c(NCc2ccc(C)cc2N(C)S(C)(=O)=O)n1.O=CO.O=CO,Population Apoptotic (%),[1],44% and 53%
same,Population Fragmented Nuclei (%),[1],24% and 14%
same,Population Healthy Nuclei (%),[1],64% and 61%
same,Population Hoechst High Intensity Objects (%),[1],1% and 0%
same,Population Membrane Permeable-Phenotype (%),[1],8% and 11%
same,Population Mitochondria Different-Phenotype (%),[1],3% and 4%
same,Population Mitotic Cells (%),[1],55% and 46%
same,Population Normal (%),[1],98% and 100%
same,Population Pyknosed Nuclei (%),[1],10% and 24%
same,Population Tubulin-Different-Phenotype (%),[1],64% and 46%
same,Total Cell Count,[1],277 and 215
same,Population Apoptotic (%),[2],63% and 46%
same,Population Fragmented Nuclei (%),[2],6% and 16%
same,Population Healthy Nuclei (%),[2],27% and 55%
same,Population Hoechst High Intensity Objects (%),[2],0%
same,Population Membrane Permeable-Phenotype (%),[2],6% and 8%
same,Population Mitochondria Different-Phenotype (%),[2],15%
same,Population Mitotic Cells (%),[2],36% and 53%
same,Population Normal (%),[2],100% and 99%
same,Population Pyknosed Nuclei (%),[2],66% and 27%
same,Population Tubulin-Different-Phenotype (%),[2],67% and 69%
same,Total Cell Count,[2],168 and 259
same,Population Apoptotic (%),[3],63% and 64%
same,Population Fragmented Nuclei (%),[3],21% and 17%
same,Population Healthy Nuclei (%),[3],70% and 66%
same,Population Hoechst High Intensity Objects (%),[3],1% and 0%
same,Population Membrane Permeable-Phenotype (%),[3],4% and 6%
same,Population Mitochondria Different-Phenotype (%),[3],9% and 6%
same,Population Mitotic Cells (%),[3],36% and 35%
same,Population Normal (%),[3],98% and 100%
same,Population Pyknosed Nuclei (%),[3],8% and 16%
same,Population Tubulin-Different-Phenotype (%),[3],53% and 38%
same,Total Cell Count,[3],268 and 243
same,Population Apoptotic (%),[4],94% and 92%
same,Population Fragmented Nuclei (%),[4],5% and 12%
same,Population Healthy Nuclei (%),[4],9% and 16%
same,Population Hoechst High Intensity Objects (%),[4],0% and 1%
same,Population Mitochondria Different-Phenotype (%),[4],23% and 62%
same,Population Mitotic Cells (%),[4],5% and 7%
same,Population Normal (%),[4],99% and 98%
same,Population Pyknosed Nuclei (%),[4],85% and 70%
same,Population Tubulin-Different-Phenotype (%),[4],84% and 77%
same,Total Cell Count,[4],135 and 166
same,Population Apoptotic (%),[5],94% and 90%
same,Population Fragmented Nuclei (%),[5],27% and 25%
same,Population Healthy Nuclei (%),[5],66% and 65%
same,Population Hoechst High Intensity Objects (%),[5],0%
same,Population Membrane Permeable-Phenotype (%),[5],6% and 5%
same,Population Mitochondria Different-Phenotype (%),[5],5% and 2%
same,Population Mitotic Cells (%),[5],5% and 9%
same,Population Normal (%),[5],99%
same,Population Pyknosed Nuclei (%),[5],6% and 8%
same,Population Tubulin-Different-Phenotype (%),[5],43% and 20%
same,Total Cell Count,[5],267 and 253
same,Population Apoptotic (%),[6],97% and 96%
same,Population Fragmented Nuclei (%),[6],27% and 31%
same,Population Healthy Nuclei (%),[6],16% and 15%
same,Population Hoechst High Intensity Objects (%),[6],0%
same,Population Membrane Permeable-Phenotype (%),[6],31% and 30%
same,Population Mitochondria Different-Phenotype (%),[6],9% and 26%
same,Population Mitotic Cells (%),[6],2% and 3%
same,Population Normal (%),[6],100%
same,Population Pyknosed Nuclei (%),[6],56% and 53%
same,Population Tubulin-Different-Phenotype (%),[6],81% and 78%
same,Total Cell Count,[6],132 and 153
